Source: PubChem
These entries were drawn from the full list.
Apaf1 activ = activators of human Apaf-1 apoptosome | AID 489031 | 330,000 compounds, 0.31% hits | Apaf-1 apoptosome caspase-3 activation, DEVD-Rh110 fluorescence; active compounds read low | O14727 | activity change, negative = activation, % at 20 µM;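 active = activity change at or below -40% at 20 µM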
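Schedule: 30 min preincubation, 50 min reaction, room temperature / System: biochemical Apaf-1 apoptosome reconstitution / Medium: 20 mM HEPES pH 7.5 with CHAPS, BSA / Evaluation: Caspase-3 cleavage activity downstream of Apaf-1 activation / Detection: Caspase-3-released Rh110 fluorescence, 540 nm emission, 480 nm excitation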
Rh110 interf act = interferes with Rh110 fluorescence, flagging false Apaf-1 activators; shares compounds with Apaf1 activ; Rh110 fluorescence interference, quenched caspase reaction, Ex480/Em540; fluorescence interference (activity change), % at 20 µM, hits read low; 980 tested, under 10 active;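 active = mean activity change at or below -40% when tested at 20 µM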
Apaf-1 act conf2 = Apaf-1 (human) activation, single-dose confirmed | 980 compounds, 5% hits | reconstituted apoptosome caspase-3 activity, DEVD-Rh110 fluorescence; active compounds read low | shares compounds with Apaf1 activ | AID 504617 | activity change, negative = activation, % at 20 µM;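 active = mean activity change at or below -40%, meaning activation of 40% or more, at 20 µM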
Fluor interf act = Apaf-1 activator counter-screen fluorescence artifact. shares compounds with Apaf1 activ. fluorescence interference counterscreen, Apaf-1 activator assay. EC50, µM. 55 tested, under 10 active; call rule not given here
Starred values were filed as active, the others as inactive.

For CCOc1ccc(-n2c(SCc3ccc([N+](=O)[O-])cc3)nnc2-c2ccc(OC)cc2)cc1 the results were Apaf1 activ -303.7*, Rh110 interf act -4.2 and Apaf-1 act conf2 17.9.
For Cc1c(Cl)cccc1N=C1SCCN1C(=O)CN1C(=O)NC2(CCCC2)C1=O the results were Apaf1 activ 40.4.
`O=C(CCC1N=C2c3ccccc3N=C(SCc3ccc(Cl)cc3)N2C1=O)NCc1ccco1` (centres undefined) gave Apaf1 activ 40.8.
CCn1c(SCC(=O)N/N=C/C=C\c2ccco2)nc2ccccc21 was read as Apaf1 activ 46.9.
Cc1ccc(-n2nc3ccc(N)cc3n2)cc1Cl was read as Apaf1 activ 96.3.
Screening CCc1cc2c(nc1CC)CCN(CC/C(C)=N/OC[C@H]1O[C@H](c3ccccc3)C=C[C@@H]1Oc1ccc(OC)cc1)C2 returned Apaf1 activ 43.4.
Screening Cc1sc2ncnc(N3CCC(C(=O)N(C)CC(=O)Nc4ccccc4Cl)CC3)c2c1C returned Apaf1 activ 59.9.
`COc1ccccc1-c1ccc(=O)n(CC(=O)NCC2CCCO2)n1` (centres undefined) gave Apaf1 activ -50.0*, Rh110 interf act -1.0 and Apaf-1 act conf2 6.9.
CCN(CC)CCn1c2c(c(SCC(=O)Nc3nccs3)nc1=O)CCCC2 was read as Apaf1 activ -49.6*, Rh110 interf act -4.2 and Apaf-1 act conf2 10.1.
Screening CCc1ccc(CNc2ccc(O)cc2)cc1 returned Apaf1 activ 95.9.
Screening Oc1cccc(C=NCc2ccccc2)c1O returned Apaf1 activ 81.8.
CC1(C(=O)NC2CCCC2)CCC(=O)N1Cc1ccccc1Cl (centres undefined) was read as Apaf1 activ -105.6*, Rh110 interf act -7.9 and Apaf-1 act conf2 8.9.
`CCOc1cccc2sc(N(CCCN(C)C)C(=O)c3ccc(S(=O)(=O)N(C)Cc4ccccc4)cc3)nc12` gave Apaf1 activ 61.9.
Screening Cc1ccccc1NC1=C/C(=N\S(=O)(=O)c2ccc(C(=O)O)cc2)c2ccccc2C1=O returned Apaf1 activ 96.7.
`Cc1ccc(NC2=C/C(=N/S(=O)(=O)c3cccs3)c3ccccc3C2=O)cc1` gave Apaf1 activ 92.4.
Screening COc1ccccc1-c1nc2n(n1)C(c1cccs1)C(C(=O)Nc1cccnc1)=C(C)N2 (centres undefined) returned Apaf1 activ -244.2*, Rh110 interf act -4.6 and Apaf-1 act conf2 13.0.
Screening CN(C)Cc1cc(O)c(CN(C)C)cc1O returned Apaf1 activ 65.3.
Nc1ccc(N2CCCCC2)c2nonc12 was read as Apaf1 activ 97.1.
For O=C(Cc1ccccc1Cl)NC1(O)C(=O)c2ccccc2C1=O the results were Apaf1 activ 88.8.
CCC(C)(C)C1CCc2c(sc(N)c2C(N)=O)C1 (centres undefined) was read as Apaf1 activ -47.9*, Rh110 interf act 3.6 and Apaf-1 act conf2 20.4.
For COc1ccccc1N1C(=O)N(C(C)=O)C2C1Nc1ccccc1N2C (centres undefined) the results were Apaf1 activ 82.8.
For CCCN(CC(=O)Nc1ccccc1C)C(=O)CCCOc1ccc(Br)cc1 the results were Apaf1 activ 52.9.
Screening CCOc1cc(/C=N/NC(=O)C(=O)NCCCOC(C)C)cc(Br)c1O returned Apaf1 activ -173.2*, Rh110 interf act -0.4 and Apaf-1 act conf2 12.1.
`Cc1[nH]n(-c2ccccc2)c(=O)c1N=Nc1nccs1` gave Apaf1 activ 72.9.
CN(Cc1ccccc1)C(=O)CN1C(=O)NC(C)(c2ccc(C(C)(C)C)cc2)C1=O (centres undefined) was read as Apaf1 activ 41.7.
`O=C(Cc1cc(=O)[nH][nH]1)N/N=C/c1cccc(Cl)c1Cl` gave Apaf1 activ 47.5.
For COC(=O)c1ccc2c(=O)n(CCCCCC(=O)N3CCN(c4ccccc4)CC3)c(=O)[nH]c2c1 the results were Apaf1 activ 47.3.
Screening CCOc1ccc(NC(=O)CC2C(=O)N(c3ccccc3)C(=S)N2Cc2ccccn2)cc1 (centres undefined) returned Apaf1 activ -44.0*, Rh110 interf act 8.4 and Apaf-1 act conf2 9.6.
For Cc1c(NC(=O)CSc2ccc3c(c2)OCCO3)c(=O)n(-c2ccccc2)n1C the results were Apaf1 activ -45.6*, Rh110 interf act 11.2 and Apaf-1 act conf2 9.4.
Nc1c(C(=O)NCCN2CCOCC2)c2nc3ccccc3nc2n1CCc1ccccc1F was read as Apaf1 activ 43.3.
For COc1cc2ccccc2cc1C(=O)Nc1sc2c(c1C(N)=O)CCN(C(C)C)C2 the results were Apaf1 activ 51.2.
`OC(COc1c(Cl)cc(Cl)cc1Cl)CN1CCCCC1` (centres undefined) gave Apaf1 activ -88.1*, Rh110 interf act -0.2 and Apaf-1 act conf2 14.9.
